Experimental findings from ChEMBL document CHEMBL4732155 (Eur J Med Chem, 2021) are described below.

In assay [1] the target is T1, Transitional endoplasmic reticulum ATPase (Homo sapiens, UniProt P55072). Briefly: Inhibition of p97 (unknown origin) expressed in HEK293 cells co-expressing TCRalpha-GFP assessed as reduction in ERAD-dependent reporter substrate TCRalpha-GFP degradation at 10 uM incubated for 60 to 120 mins by immunoblotting analysis. The note with it: time lower 60.0 min, time upper […]. Type of assay: cell-based. The gist of the method:
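HEK293 cells stably expressing TCRα-GFP pretreated with 4 μM MG132 for 1 h and washed. Then incubated with 50 μM cycloheximide plus 10 μM compound for 60 or 120 min before harvest. Immunoblotted with anti-GFP, with anti-p97 as loading control.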
In general terms: In western blotting, separated proteins are transferred to a membrane and probed.

The nature of assay [2]: Effect on PLEC expression in human HCT-116 cells at 30 uM measured after 6 hrs by LC-MS/MS analysis relative to control. The class given is functional. The gist of the method:
(§1)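 HCT116 cells treated 6 h with DMSO, 15 μM or 30 μM compound, then pelleted. Peptides (1 μg) separated on a 25 cm C18 nano-column with a 136 min gradient and analysed by label-free LC-MS/MS on an Orbitrap Eclipse. Searched against the UniProt human database and quantified from normalized abundance. Two independent biological replicates per group; log2 fold change versus DMSO, p < 0.05.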

Assay [3] in a line: Inhibition of His6-tagged p97 C522T mutant (unknown origin) expressed in Escherichia coli BL21 (DE3) assessed as reduction in ATPase activity measured after 60 mins by biomol green reagent based assay. More on the design: species or system Homo sapiens. In outline: (§2)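 His6-p97 expressed in E. coli BL21(DE3), purified by Ni-NTA and gel filtration (500–600 kDa fractions, ≥95% pure). Phosphate read by Biomol Green at 635 nm. Eight-dose titrations; IC50 from six replicates. Thiol tests added DTT or cysteine during preincubation.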

Assay [4] can be described thus: Effect on GOLGA3 expression in human HCT-116 cells at 15 uM measured after 6 hrs by LC-MS/MS analysis relative to control. The class given is functional. The gist of the method: as §1
Assay [5] addresses T1, Transitional endoplasmic reticulum ATPase. Nature of the assay: Inhibition of His6-tagged p97 (unknown origin) expressed in Escherichia coli BL21 (DE3) assessed as reduction in ATPase activity measured after 60 mins in presence of DTT by biomol green reagent based assay. In outline:
as §2

Assay [6] in a line: Effect on AP2M1 expression in human HCT-116 cells at 15 uM measured after 6 hrs by LC-MS/MS analysis relative to control. The class given is functional. The gist of the method:
as §1

Assay [7] can be described thus: Selectivity ratio of IC50 for inhibition of proteasomal turnover of p97-independent ODD-luciferase reporter substrate in human HeLa cells to IC50 for inhibition of p97 in human HeLa cells assessed as reduction in proteasomal turnover of p97-dependent reporter substrate UbG76V-GFP. In outline: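 HeLa cells stably carrying both UbG76V-GFP and ODD-Luc, in DMEM with 2.5% FBS, received 4 μM MG132 for 60 min at 37°C. After PBS washes they got cycloheximide plus compound for 120 min at 37°C. GFP was read by confocal imaging, then luminescence after D-luciferin (10 min, r.t.). IC50s for each reporter came from quadruplicates.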

Assay [8] can be described thus: Effect on EPPK1 expression in human HCT-116 cells at 15 uM measured after 6 hrs by LC-MS/MS analysis relative to control. The class given is functional. In outline:
as §1

Assay [9] in a line: Effect on AUP1 expression in human HCT-116 cells at 15 uM measured after 6 hrs by LC-MS/MS analysis relative to control. Type of assay: functional. The gist of the method: as §1
Assay [10] can be described thus: Inhibition of proteasomal turnover of p97-independent ODD-luciferase reporter substrate in human HeLa cells incubated for 120 mins by luciferase reporter gene assay. The class given is functional, cell-based. The note with it: 2 h. In outline: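 HeLa cells co-expressing UbG76V-GFP and ODD-Luc were seeded at 5000/well in clear DMEM with 2.5% FBS. They were pretreated with 4 μM MG132 for 60 min at 37 °C, washed with PBS, then given cycloheximide plus compound for 120 min at 37 °C and washed. GFP was read by high-content confocal imaging, then luminescence after 10 min with D-luciferin at r.t. IC50 was fitted from quadruplicates.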
(A reporter such as luciferase makes a cellular process visible.)

Assay [11] in a line: Effect on PRKRIR expression in human HCT-116 cells at 30 uM measured after 6 hrs by LC-MS/MS analysis relative to control. Type of assay: functional. The gist of the method:
as §1

Assay [12] is described as follows: Effect on STIM1 expression in human HCT-116 cells at 30 uM measured after 6 hrs by LC-MS/MS analysis relative to control. Type of assay: functional. The gist of the method: as §1
Assay [13] addresses T1, Transitional endoplasmic reticulum ATPase. Briefly: Inhibition of His6-tagged p97 (unknown origin) expressed in Escherichia coli BL21 (DE3) assessed as reduction in ATPase activity measured after 60 mins in presence of cysteine by biomol green reagent based assay. In outline: as §2
The nature of assay [14]: Effect on BRIX1 expression in human HCT-116 cells at 30 uM measured after 6 hrs by LC-MS/MS analysis relative to control. The class given is functional. The gist of the method:
as §1

For assay [15], the target named is Transitional endoplasmic reticulum ATPase (Homo sapiens, UniProt P55072, C522A). Nature of the assay: Inhibition of His6-tagged p97 C522A mutant (unknown origin) expressed in Escherichia coli BL21 (DE3) assessed as reduction in ATPase activity measured after 60 mins by biomol green reagent based assay. In outline: as §2
A short description of assay [16]: Effect on CDK2AP1 expression in human HCT-116 cells at 30 uM measured after 6 hrs by LC-MS/MS analysis relative to control. The class given is functional. In outline: as §1
Assay [17] can be described thus: Inhibition of yeast Cdc48 assessed as reduction in ATPase activity measured after 60 mins by biomol green reagent based assay. Also noted: species or system Saccharomyces cerevisiae. In outline:
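Incubation ran 60 min at room temperature and was stopped with Biomol Green. Phosphate was read as absorbance at 635 nm. IC50 came from an eight-dose titration, six replicates.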

Assay [18] in a line: Effect on BRIX1 expression in human HCT-116 cells at 15 uM measured after 6 hrs by LC-MS/MS analysis relative to control. The class given is functional. The gist of the method:
as §1

Structures are written as SMILES. Active and inactive are the calls of the source. The calls are words filed in the database; no cut-off is given here.

T1 sequence (P55072 2-806 limits assumed): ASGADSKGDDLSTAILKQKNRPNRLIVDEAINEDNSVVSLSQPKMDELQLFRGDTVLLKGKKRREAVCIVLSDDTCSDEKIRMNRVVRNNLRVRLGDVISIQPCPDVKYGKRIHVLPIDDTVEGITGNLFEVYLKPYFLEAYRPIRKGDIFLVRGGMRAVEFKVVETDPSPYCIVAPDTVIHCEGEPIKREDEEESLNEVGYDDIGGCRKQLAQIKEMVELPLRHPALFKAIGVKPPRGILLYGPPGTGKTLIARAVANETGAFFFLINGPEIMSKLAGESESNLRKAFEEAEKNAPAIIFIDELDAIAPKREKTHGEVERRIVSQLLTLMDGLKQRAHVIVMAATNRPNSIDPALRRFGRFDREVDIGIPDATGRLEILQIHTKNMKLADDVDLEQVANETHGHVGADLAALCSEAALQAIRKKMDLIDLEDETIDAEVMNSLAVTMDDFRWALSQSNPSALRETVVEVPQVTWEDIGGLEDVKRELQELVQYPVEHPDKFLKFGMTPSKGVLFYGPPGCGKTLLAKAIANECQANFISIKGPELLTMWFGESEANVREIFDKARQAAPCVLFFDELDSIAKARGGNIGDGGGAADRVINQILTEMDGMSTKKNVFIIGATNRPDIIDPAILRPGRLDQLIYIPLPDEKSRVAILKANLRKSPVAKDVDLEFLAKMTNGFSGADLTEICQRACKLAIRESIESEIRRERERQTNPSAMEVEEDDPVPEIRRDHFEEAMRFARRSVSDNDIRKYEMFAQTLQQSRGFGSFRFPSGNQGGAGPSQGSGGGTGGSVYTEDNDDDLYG
Transitional endoplasmic reticulum ATPase (Homo sapiens, UniProt P55072, C522A), sequence (P55072 2-806 C522A limits assumed): as the sequence (P55072 2-806 limits assumed) above, with C521A counted along it

By IC50 is commonly meant the concentration at which inhibition is half-maximal. In the case of `C=CC(=O)Nc1ncnc2c1c(-c1ccccc1)nn2C(C)(C)C`, the inhibition entry in assay [1], in assay [5] and in assay [13] was “Active” throughout. Also, the log2FC was 0.58 in assay [2]; -0.36 in assay [4]; -0.33 in assay [6]; 0.38 in [8]; -0.39 in [9]; 0.68 in [11]. The log2FC in [12] is listed as 1.65; in [14], 0.7; in assay [16] it was -0.47; in assay [18], 0.52. In addition, the IC50 in assay [3] is 82 µM; in [10] it was 35 µM; in assay [15] it was 110 µM; in assay [17], 376 µM. The Selectivity ratio in assay [7] turned out to be 20.
